ChEMBL document CHEMBL4354825, “Design and Synthesis of Basic Selective Estrogen Receptor Degraders for Endocrine Therapy Resistant Breast Cancer” (J Med Chem, 2019)
Active and inactive are the calls of the source. The rule behind the calls is not given here.

What was measured:
T47D [1] = assay: Cytotoxicity against human T47D 3D spheroid cells harboring Y537S mutant assessed as reduction in tumor cell viability at 10 nM incubated for 14 days by celltiter-glo 3D cell viability assay
T47D [2] = assay: Cytotoxicity against human T47D 3D spheroid cells harboring D538G mutant assessed as reduction in tumor cell viability at 10 nM incubated for 14 days by celltiter-glo 3D cell viability assay
T47D [3] = assay: Cytotoxicity against human T47D 3D spheroid cells assessed as reduction in tumor cell viability at 10 nM incubated for 14 days by celltiter-glo 3D cell viability assay
Estrogen receptor [4] = molecular target: T1, Estrogen receptor (Homo sapiens, UniProt P03372); assay: Antagonist activity at ERalpha in human MCF7:WS8 cells incubated for 18 hrs by dual luciferase reporter gene assay relative to control; type: cell-based
T1 sequence (P03372 whole entry): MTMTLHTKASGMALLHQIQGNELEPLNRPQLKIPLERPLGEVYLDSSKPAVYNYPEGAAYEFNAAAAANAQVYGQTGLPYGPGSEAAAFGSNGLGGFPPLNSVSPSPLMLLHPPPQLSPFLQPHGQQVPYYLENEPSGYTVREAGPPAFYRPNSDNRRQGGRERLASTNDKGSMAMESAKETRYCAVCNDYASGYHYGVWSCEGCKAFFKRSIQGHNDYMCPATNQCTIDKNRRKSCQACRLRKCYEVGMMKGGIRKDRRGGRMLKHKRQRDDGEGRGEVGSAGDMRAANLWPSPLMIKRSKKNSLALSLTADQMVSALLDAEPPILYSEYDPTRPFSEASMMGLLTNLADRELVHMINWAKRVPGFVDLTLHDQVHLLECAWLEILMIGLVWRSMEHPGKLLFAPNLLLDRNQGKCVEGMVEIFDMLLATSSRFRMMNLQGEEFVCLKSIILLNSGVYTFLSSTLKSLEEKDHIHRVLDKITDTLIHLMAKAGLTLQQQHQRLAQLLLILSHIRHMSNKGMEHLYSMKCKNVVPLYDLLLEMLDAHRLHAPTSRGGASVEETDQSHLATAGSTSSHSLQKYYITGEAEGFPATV
Outline: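 MCF7:WS8 cells were estrogen-deprived for 3 days (phenol red-free RPMI, stripped FBS), then plated and grown 24 h. They were co-transfected for 6 h with a 3×vitellogenin ERE-firefly luciferase plasmid and a pRL-TK Renilla plasmid. Compounds were given in competition with 1 nM E2 for 18 h, then dual luciferase was read.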

[5] = Antiproliferative activity against human MCF7:WS8 cells assessed as reduction in cell viability incubated for 5 days by Hoechst 33258 dye based assay; type: functional; settings: MCF7:WS8, 120 h
Outline: (§1)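 Cells were seeded at 5000 per well; MCF7:WS8 had been estrogen-stripped for 2 days first. Compounds were serially diluted in DMSO, with 0.01% DMSO as vehicle. The medium was removed on day 5 (MCF7:WS8) or day 7 (MCF7:5C), and cells were lysed by freezing at −80 °C overnight. DNA was measured by Hoechst 33258 fluorescence. Maximum efficacy was normalized to vehicle (0%) and no cells (100%); at least three biological replicates.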

[6] = molecular target: T2, Estrogen receptor (Homo sapiens) (UniProt P03372); assay: Inhibition of ERalpha in human MCF7:WS8 cells assessed as increase in degradation of ERalpha incubated for 24 hrs by In-Cell Western assay relative to control; type: cell-based
T2 sequence (whole entry): T1 sequence (P03372 whole entry)
Outline: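 MCF7:WS8 cells were estrogen-stripped for 2 days and plated at 2.5 × 10^4 per well. After 48 h they were treated for 24 h. ERα was detected by in-cell western (H10 antibody), with signal normalized to CellTag 700.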

[7] = Antiproliferative activity against human MCF7:WS8 cells assessed as reduction in cell viability incubated for 5 days by Hoechst 33258 dye based assay relative to control; type: functional; settings: MCF7:WS8, 120 h
Outline: as §1

cells = settings: Homo sapiens, MCF7:5C, 168 h
[8] = (§2) Antiproliferative activity against human MCF7:5C cells assessed as reduction in cell viability incubated for 7 days by Hoechst 33258 dye based assay relative to control; type: functional; settings: 168 h
Outline: as §1

Estrogen receptor [9] = molecular target: T1, Estrogen receptor; assay: Inhibition of ERalpha in human MCF7:WS8 cells assessed as increase in degradation of ERalpha incubated for 24 hrs by In-Cell Western assay; type: cell-based
Outline: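 MCF7:WS8 cells were estrogen-stripped for 2 days and plated at 2.5 × 10^4 per well. ERα was detected by in-cell western (H10 antibody), with signal normalized to CellTag 700.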

MCF7:TAM1 = assay: Cytotoxicity against human MCF7:TAM1 3D spheroid cells assessed as reduction in tumor cell viability at 10 nM incubated for 14 days by celltiter-glo 3D cell viability assay
[10] = Plasma concentration in C57BL/6 mouse at 100 mg/kg, po measured after 2 hrs by LC/MS-MS analysis; type: ADME, organism-based
Outline: (§3)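 PK screen in female C57BL/6 mice (N = 3 per time point). Dosed by gavage at 100 mg/kg in HPβD/PEG-400. Plasma and brain were taken from perfused mice at 30 and 120 min. Quantified by LC-MS/MS in MRM mode, with standard curves in each matrix and a common internal standard. Values are mean and s.d.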

[11] = Plasma concentration in C57BL/6 mouse at 100 mg/kg, po measured after 0.5 hrs by LC/MS-MS analysis; type: ADME, organism-based
Outline: as §3

Homo sapiens [12] = species on record: Homo sapiens; assay: Cytotoxicity against human MCF7:WS8 3D spheroid cells assessed as reduction in tumor cell viability at 10 nM incubated for 14 days by celltiter-glo 3D cell viability assay
Homo sapiens [13] = species on record: Homo sapiens; assay: Cytotoxicity against human MCF7:WS8 3D spheroid cells assessed as reduction in tumor spheroid size at 10 nM incubated for 14 days
[14] = Drug concentration in C57BL/6 mouse brain at 100 mg/kg, po measured after 2 hrs by LC/MS-MS analysis; type: ADME, organism-based; settings: read-out: Drug uptake
Outline: as §3

[15] = Drug concentration in C57BL/6 mouse brain at 100 mg/kg, po measured after 0.5 hrs by LC/MS-MS analysis; type: ADME, organism-based; settings: read-out: Drug uptake
Outline: as §3

Homo sapiens [16] = species on record: Homo sapiens; assay: as §2; type: functional
Outline: as §1

[17] = molecular target: T2, Estrogen receptor (Homo sapiens); assay: Induction of degradation of ERalpha in human MCF7:WS8 cells at 100 nM in presence of MG-132 incubated for 24 hrs by Western blot analysis; type: cell-based

Compound | IC50 (Estrogen receptor [4]) | IC50 [5] | Efficacy [6] | Emax [7] | IC50 (cells; read-out: pIC50 (converted)) | Emax [8] | IC50 (Estrogen receptor [9]) | other results
CC1=C(c2cccc(O)c2)[C@H](c2ccc(OCCN3CC(CF)C3)cc2)Oc2ccc(O)cc21 |  |  |  |  |  |  |  | Activity (T47D [1]): Active; Activity (T47D [2]): Active; Activity (T47D [3]): Active
Cc1cc(F)ccc1C(=O)c1sc2cc(O)ccc2c1Oc1ccc(OCCN2CC(CF)C2)cc1 | 2.7 nM | 0.251 nM | 95% | 77% | 0.363 nM | 52% | 3.63 nM | 
Cc1ccccc1C(=O)c1sc2cc(O)ccc2c1Oc1ccc(OCCN2CC[C@@H](CF)C2)cc1 |  | 0.0126 nM | 84% | 85% | 0.0871 nM | 67% | 10.5 nM | 
O=C(c1ccccc1)c1sc2cc(O)ccc2c1Oc1ccc(OC2CN(CCCF)C2)cc1 | 0.5 nM | 0.288 nM | 88% | 67% | 0.162 nM | 41% | 0.708 nM | 
Cc1cc(F)cc(C)c1C(=O)c1sc2cc(O)ccc2c1Oc1ccc(OCCN2CC(CF)C2)cc1 | 3.5 nM | 0.468 nM | 85% | 73% | 2.14 nM | 47% | 1.41 nM | Activity (MCF7:TAM1): Active; concentration at 2 h [10]: 659 nM; concentration at 0.5 h [11]: 786 nM; Activity (Homo sapiens [12]): Active; Activity (Homo sapiens [13]): Active; concentration at 2 h [14]: 588 nM; concentration at 0.5 h [15]: 750 nM
Cc1ccccc1C(=O)c1sc2cc(O)ccc2c1Oc1ccc(OCCN2CCC2)cc1 |  | 0.912 nM | 37% | 70% | 1.29 nM | 31% | 1.91 nM | 
Cc1ccccc1C(=O)c1sc2cc(O)ccc2c1Oc1ccc(OCCN2CC(CF)C2)cc1 | 1.5 nM | 1.07 nM | 92% | 72% | 0.955 nM | 40% | 0.955 nM | 
Cc1ccccc1C(=O)c1sc2cc(O)ccc2c1Oc1ccc(OCCN2CC(C)C2)cc1 | 1.9 nM | 0.0417 nM | 81% | 69% | 0.263 nM | 48% | 0.257 nM | 
Cc1ccc(C(=O)c2sc3cc(O)ccc3c2Oc2ccc(OCCN3CC(CF)C3)cc2)c(C)c1 | 7.4 nM | 0.155 nM | 83% | 68% | 0.38 nM | 42% | 1.45 nM | 
O=C(c1ccc(OCCN2CCCCC2)cc1)c1c(-c2ccc(O)cc2)sc2cc(O)ccc12 [RALOXIFENE] |  | 2.4 nM |  | 69% |  |  |  | Emax (Homo sapiens [16]): inactive
Cc1cc(O)ccc1C(=O)c1sc2cc(O)ccc2c1Oc1ccc(OCCN2CC(CF)C2)cc1 | 14 nM | 0.575 nM | 90% | 78% | 0.12 nM | 36% | 5.13 nM | 
CC/C(=C(\c1ccc(O)cc1)c1ccc(OCCN(C)C)cc1)c1ccccc1 |  |  |  |  |  |  |  | Activity (T47D [1]): Active; Activity (T47D [2]): Active; Activity (T47D [3]): Active
Cc1cc(F)cc(C)c1C(=O)c1sc2cc(O)ccc2c1Oc1ccc(OC2CN(C3CC3)C2)cc1 | 11 nM | 0.0631 nM | 51% | 62% | 0.141 nM | 16% | 5.89 nM | 
O=C(c1ccc(O)cc1)c1sc2cc(O)ccc2c1Oc1ccc(OCCN2CC(CF)C2)cc1 | 64 nM | 0.708 nM | 47% | 73% |  |  | 8.13 nM | IC50 (cells): > 100 nM
O=C(c1ccc(F)cc1)c1sc2cc(O)ccc2c1Oc1ccc(OCCN2CC(CF)C2)cc1 | 28 nM | 1.02 nM | 89% | 67% | 0.447 nM | 46% | 1.23 nM | Activity (Homo sapiens [12]): Active; Activity (Homo sapiens [13]): Active
Cc1cc(F)cc(C)c1C(=O)c1sc2cc(O)ccc2c1Oc1ccc(OCCN2CC[C@H](CF)C2)cc1 |  | 0.407 nM | 42% | 70% | 1 nM | 42% | 3.02 nM | 
Cc1cc(F)ccc1C(=O)c1sc2cc(O)ccc2c1Oc1ccc(OC2CN(CCCF)C2)cc1 | 5.2 nM | 0.17 nM | 95% | 69% | 0.117 nM | 45% | 9.33 nM | 
Cc1ccccc1C(=O)c1sc2cc(O)ccc2c1Oc1ccc(OC2CN(CCCF)C2)cc1 | 2.1 nM | 0.145 nM | 82% | 67% | 2.82 nM | 59% | 2.57 nM | Activity (Homo sapiens [12]): Active; Activity (Homo sapiens [13]): Active
O=C(c1ccccc1)c1sc2cc(O)ccc2c1Oc1ccc(OCCN2CC(CF)C2)cc1 | 4.3 nM | 0.174 nM | 85% | 64% | 0.263 nM | 48% | 1.02 nM | 
O=C(c1cccc(F)c1)c1sc2cc(O)ccc2c1Oc1ccc(OCCN2CC(CF)C2)cc1 |  | 0.229 nM |  | 78% | 0.295 nM | 36% |  | 
Cc1cc(F)cc(C)c1C(=O)c1sc2cc(O)ccc2c1Oc1ccc(OCCN2CC[C@@H](CF)C2)cc1 | 12 nM | 0.631 nM | 84% | 66% | 1.07 nM | 34% | 5.89 nM | concentration at 2 h [10]: 163 nM; concentration at 0.5 h [11]: 211 nM; concentration at 2 h [14]: 276 nM; concentration at 0.5 h [15]: 121 nM
Cc1ccccc1C(=O)c1sc2cc(O)ccc2c1Oc1ccc(OCCN2CCCCC2)cc1 |  | 0.407 nM |  | 68% |  |  |  | Emax (Homo sapiens [16]): inactive
O=C(c1cccc(F)c1)c1sc2cc(O)ccc2c1Oc1ccc(OC2CN(CCCF)C2)cc1 |  | 0.141 nM |  | 70% | 0.182 nM |  |  | 
CCNCCc1ccc(CN(CC)c2cc(OC)ccc2[C@@H]2CCc3cc(O)ccc3C2)cc1 |  |  |  |  |  |  |  | Activity [17]: Active
